Data set [1] is described as follows: Microsomal stability test, human liver microsome. The class given is in vitro ADME. To be noted: human liver microsomes. In a few lines: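 Human liver microsomes (10 µL at 20 mg/mL) were combined with 330 µL 0.1 M phosphate buffer (3.3 mM MgCl2) and 40 µL of 10 µM test compound, with NADPH in the same buffer. Verapamil was the positive control.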
Data set [2] is described as follows: Microsomal stability test, mouse liver microsome. Type of data set: in vitro ADME. The conditions noted are these: MLM and HLM t1/2, vs compound 1. A general note: Microsomes from liver hold many membrane-bound enzymes, among them those of drug oxidation.
Data set [3] has as its system MIA PaCa-2 cells. In words: 7-day MTT growth inhibition assay, MIA PaCa-2. The conditions noted are these: for IC50: Homo sapiens, MIA PaCa-2, 168 h; for activity (cytotoxicity in pancreatic cancer cells): 7-day MTT assay. Type of data set: cell-based. A digest of the protocol: (§1)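 Cells were seeded in glucose-containing medium (MIA PaCa-2 200 cells/well; BxPC-3 300 cells/well), incubated overnight at 37 °C, 5% CO2, then exposed to test compound or DMSO for 7 days. MTT (3 mg/mL solution) was added for 4 h, formazan dissolved in DMSO, and A570 read. Inhibition = [1 − (At−Ab)/(Ac−Ab)] × 100. IC50 came from nonlinear regression; at least three independent runs.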
In general terms: Formazan colour is commonly taken as a measure of viable cells.

Data set [4] concerns MIA PaCa-2 cells. Description: 3-day MTT assay in glucose- or galactose-containing medium. Type of data set: cell-based. A digest of the protocol:
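MIA PaCa-2 cells were treated with test compound for 3 days in glucose-containing medium. MTT (3 mg/mL solution) was added for 4 h at 37 °C. Supernatant was removed, formazan was dissolved in DMSO, and absorbance was read at 570 nm. IC50 came from nonlinear regression of log concentration–response curves. Experiments were run at least three times.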

The subject of a further data set is OXPHOS Complex I. In words: NAD+/NADH ratio. Type of data set: cell-based. To be noted: MIA PaCa-2 cells, NAD/NADH-Glo Assay, 2 days treatment. In a few lines: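 MIA PaCa-2 cells (5 × 10^3/well) were treated the next day for 48 h with test compound in RPMI 1640 + 10% FBS. Cells were PBS-washed and lysed in bicarbonate base buffer with 1% DTAB. For NAD+, lysate was acid-treated (0.4 N HCl); for NADH, lysate was heated directly; both at 60 °C for 15 min, then neutralised with Trizma. After 30 min with Glo detection reagent, luminescence was read. IC50 of the NAD+/NADH ratio came from nonlinear regression.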

A further data set relates to BxPC-3 cells. Description: 7-day MTT growth inhibition assay, BxPC-3. The class given is cell-based. To be noted: Homo sapiens, BXPC-3, 168 h, read-out: IC50 in BxPC-3 cells. A digest of the protocol:
as §1

A short description of data set [5]: Pharmacokinetics in CD-1 mice. The conditions noted are these: plasma. Type of data set: in vivo. A digest of the protocol: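 CD-1 mice received test compound at 2 mg/kg i.v. or 10 mg/kg p.o., and plasma concentration–time profiles were measured. Parameters came from non-compartmental analysis: AUC(0-tldc) to last detectable concentration and AUC(0-inf) extrapolated to infinity. Terminal half-life used ≥3 terminal-phase points. Bioavailability = (AUCpo × Dose_iv)/(AUCiv × Dose_po) × 100%.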

Another data set deals with Pan02 cells. Description: Pan02 syngeneic pancreatic cancer model efficacy study. The class given is in vivo. To be noted: for tumor growth inhibition: Pan02 syngeneic model. A digest of the protocol: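 Female C57BL/6 mice, 6-10 weeks old, received 5×10^6 Pan02 cells s.c. in the right flank and were randomized (n = 5/group) at ~100 mm3. Dosing was daily for 28 days in 10% DMSO/50% PG/40% saline, or 10% DMSO/60% PG/30% saline for the 15 mg/kg dose. Tumours were measured by caliper twice weekly, V = (length × width²)/2. Body weight was recorded before dosing, then twice weekly.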

Where [6] appears, read: read-out: IC50 in MIA PaCa-2 cells.

These results are taken from publication PMC9165018 (Journal of medicinal chemistry, 2022).

“And” between values parts separate entries of the source, which are not always exact repeats. Identical values can stand only once. “Also recorded” adds a separate entry of the source. Like-named read-outs stand apart in the source and are kept apart here.

Consider `CCOC(=O)[C@@H]1CCCN(S(=O)(=O)c2ccc(S(=O)(=O)N(CC)CC)cc2)C1` [Compound 1], for which the “HLM t1/2 (human liver microsome half life)” value in data set [1] was determined as 36 s.

Regarding `CCN(CC)S(=O)(=O)c1ccc(S(=O)(=O)N2CCC[C@@H](C(=O)NC3COC3)C2)cc1` [Compound 2], the “improvement of microsomal stability over compound 1” value in data set [2] is recorded as “more than 30 fold”.

Turning to `CCN(CC)S(=O)(=O)c1ccc(S(=O)(=O)N2CCC[C@@H](C(=O)N3CCC(OC)CC3)C2)cc1` [Compound 12, (R)-N,N-Diethyl-4-((3-(4-methoxypiperidine-1-carbonyl)piperidin-1-yl)sulfonyl)benzenesulfonamide], the “improvement in MIA PaCa-2 cell growth inhibition” value with MIA PaCa-2 cells [3] (vs compound 11) turned out to be 2 fold. Moreover, the “activity in glucose-containing medium” value in the data set on MIA PaCa-2 cells [4] was “inactive”.

In the case of `CCN(CC)S(=O)(=O)c1ccc(S(=O)(=O)N2CCC[C@@H](C(=O)N3CCC(F)(F)CC3)C2)cc1` [Compound 16, (R)-4-((3-(4,4-Difluoropiperidine-1-carbonyl)piperidin-1-yl)sulfonyl)-N,N-diethylbenzenesulfonamide], in the data set with OXPHOS Complex I, the “NAD+/NADH ratio (IC50, nM) Glucose medium” value (“NAD+/NADH ratio” below) is 23 ± 18.1 nM.

Turning to `CN(C)S(=O)(=O)c1ccc(S(=O)(=O)N2CCC[C@@H](C(=O)N3CCC(F)(F)CC3)C2)cc1` [Compound 20, (R)-4-((3-(4,4-Difluoropiperidine-1-carbonyl)piperidin-1-yl)sulfonyl)-N,N-dimethylbenzenesulfonamide], the IC50 – broadly, the concentration that inhibits the measured activity by half – with MIA PaCa-2 cells [3] (read-out: MIA PaCa-2 IC50) worked out at 0.118 ± 0.044 µM. Also, the “NAD+/NADH ratio” value in the data set with OXPHOS Complex I turned out to be 34 ± 15 nM.

Turning to `O=C([C@@H]1CCCN(S(=O)(=O)c2ccc(S(=O)(=O)N3CC[C@@H](O)C3)cc2)C1)N1CCC(F)(F)CC1` [Compound 21, (4,4-Difluoropiperidin-1-yl)((R)-1-((4-(((R)-3-hydroxypyrrolidin-1-yl)sulfonyl)phenyl)sulfonyl)piperidin-3-yl)methanone], the “NAD+/NADH ratio” value in the data set with OXPHOS Complex I came out at 67.5 ± 18.8 nM.

Regarding `CC(C)S(=O)(=O)c1ccc(S(=O)(=O)N2CCC[C@@H](C(=O)N3CCC(F)(F)CC3)C2)cc1` [Compound 23, (R)-(4,4-Difluoropiperidin-1-yl)(1-((4-(isopropylsulfonyl)phenyl)sulfonyl)piperidin-3-yl)methanone], the values for the IC50 in the data set on MIA PaCa-2 cells [3] (setting [6]) and in the data set with BxPC-3 cells were approximately 0.01 µM and less than 0.1 µM, respectively. Besides, in the data set with OXPHOS Complex I, the “NAD+/NADH ratio” value was 3.6 nM and 3.6 ± 3.2 nM. Moreover, the “AUC(0-inf)” value is on record as 657.0 nM:h in data set [5] (IV 2 mg/kg) and 417.1 nM:h in data set [5] (PO 10 mg/kg). The results for the “AUC(0-tldc)” value in data set [5] (IV 2 mg/kg) and in data set [5] (PO 10 mg/kg) were 650.0 nM:h and 368.1 nM:h, respectively. In the data set on Pan02 cells (Pan02 model, once daily for 28 days, 20 7.5 mg/kg i.p., 21 15 mg/kg i.p., 27 2.5 mg/kg i.p., 23 10 mg/kg p.o.), the tolerability result is on record as “well tolerated”. Besides, in the data set with Pan02 cells (10 mg/kg p.o. once daily for 28 days, 10 mg/kg), the tumor growth inhibition entry is “significant tumor growth inhibition; also recorded: significant tumor growth delay”.

With `CCC(CC)S(=O)(=O)c1ccc(S(=O)(=O)N2CCC[C@@H](C(=O)N3CCC(F)(F)CC3)C2)cc1` [Compound 25, (R)-(4,4-Difluoropiperidin-1-yl)(1-((4-(pentan-3-ylsulfonyl)phenyl)sulfonyl)piperidin-3-yl)methanone], the IC50 with MIA PaCa-2 cells [3] (setting [6]) is approximately 0.01 µM; with BxPC-3 cells it was less than 0.1 µM.

For the molecule `O=C([C@@H]1CCCN(S(=O)(=O)c2ccc(S(=O)(=O)C3CCC3)cc2)C1)N1CCC(F)(F)CC1` [Compound 27, (R)-(1-((4-(Cyclobutylsulfonyl)phenyl)sulfonyl)piperidin-3-yl)(4,4-difluoropiperidin-1-yl)methanone], the IC50 in the data set on MIA PaCa-2 cells [3] (setting [6]) is approximately 0.01 µM; in the data set with BxPC-3 cells it was less than 0.1 µM. The “NAD+/NADH ratio” value in the data set on OXPHOS Complex I amounted to 3.2 ± 1.3 nM. For the same molecule, the tumor growth inhibition result in the data set on Pan02 cells (2.5 mg/kg i.p. once daily for 28 days) is “significant tumor growth inhibition”.

Take `CP(C)(=O)c1ccc(S(=O)(=O)N2CCC[C@@H](C(=O)N3CCC(F)(F)CC3)C2)cc1` [Compound 30, (R)-(4,4-Difluoropiperidin-1-yl)(1-((4-(dimethylphosphoryl)phenyl)sulfonyl)piperidin-3-yl)methanone]: the “activity (cytotoxicity in pancreatic cancer cells)” value in the data set with MIA PaCa-2 cells [3] is listed as “complete loss of activity”.

Regarding `CCP(=O)(CC)c1ccc(S(=O)(=O)N2CCC[C@@H](C(=O)N3CCC(F)(F)CC3)C2)cc1` [Compound 31, (R)-(1-((4-(diethylphosphoryl)phenyl)sulfonyl)piperidin-3-yl)(4,4-difluoropiperidin-1-yl)methanone], in the data set with MIA PaCa-2 cells [3], the “activity (cytotoxicity in pancreatic cancer cells)” value is listed as “complete loss of activity”.
